# Assay outcomes (PubChem BioAssay)
# RBBP9 inhibitor = inhibitors of human serine hydrolase RBBP9; 220,000 compounds, 0.2% hits; recombinant RBBP9, FP-Rh probe fluorescence polarization; O75884; inhibition, % at 7.94 µM;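 active means inhibition above the campaign mean of all tested compounds plus 3 SD, cut at about 14% in these data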;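 further: plate controls were DMSO wells with RBBP9 for no effect and wells lacking RBBP9 protein for full effect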
# Target sequence (O75884 whole entry, looked up): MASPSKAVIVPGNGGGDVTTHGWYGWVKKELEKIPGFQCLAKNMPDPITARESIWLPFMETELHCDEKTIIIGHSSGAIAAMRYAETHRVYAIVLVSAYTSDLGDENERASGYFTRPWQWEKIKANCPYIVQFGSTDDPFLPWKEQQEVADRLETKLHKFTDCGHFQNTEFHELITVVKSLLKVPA
#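 Measured by: FP readout at 525/598 nm; material: recombinant human RBBP9; also added: Serine-hydrolase probe FP-Rh, 375 nM pre-mixing; medium: Tris buffer pH 8.0, NaCl, Pluronic; replication: one well per compound; doses: one concentration, 7.94 µM nominal, 0.794% DMSO; timing: preincubation 30 min plus labeling 45 min at 25 °C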
# ABHD5-PLIN5 inh = blocks binding of human ABHD5 to perilipin-5. Q00G26+Q8WTS1. Split G. princeps luciferase complementation, luminescence, 4 h. inhibition, % at 4 µM. 360,000 compounds, 0.78% hits. AID 602281;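 active means inhibition above the mean inhibition across every tested compound plus 3 SD, cut at about 22% in these data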;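 further: 0% = DMSO only wells and the 100% control is not disclosed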
# LEDGF integ inh = blocks HIV-1 LEDGF/p75-dependent DNA integration; TR-FRET IN-LEDGF/p75 DNA integration, Eu/Cy5; inhibition, % at 3.7 µM; 370,000 compounds, 0.64% hits;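 active means inhibition above the screen-wide mean plus 3 SD, cut at about 13% in these data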;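 further: signal is the Cy5 over europium emission ratio at 671 and 618 nm; 0% = plate median of compound wells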
# MBD2 inh = inhibitors of human MBD2 binding to methylated oligonucleotide; Q9UBB5; TR-FRET; inhibition, % at 4.4 µM; 370,000 compounds, 0.31% hits; in the data active means inhibition above about 13%
# PRMT1 inh = blocks human protein arginine methyltransferase 1 | inhibition, % at 2.79 µM | recombinant PRMT1, activity-based probe fluorescence polarization | Q99873 | 370,000 compounds, 1.3% hits;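 active means inhibition above about 21% made by adding two undisclosed values, limit read from the data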
# Target sequence (Q99873 whole entry, looked up): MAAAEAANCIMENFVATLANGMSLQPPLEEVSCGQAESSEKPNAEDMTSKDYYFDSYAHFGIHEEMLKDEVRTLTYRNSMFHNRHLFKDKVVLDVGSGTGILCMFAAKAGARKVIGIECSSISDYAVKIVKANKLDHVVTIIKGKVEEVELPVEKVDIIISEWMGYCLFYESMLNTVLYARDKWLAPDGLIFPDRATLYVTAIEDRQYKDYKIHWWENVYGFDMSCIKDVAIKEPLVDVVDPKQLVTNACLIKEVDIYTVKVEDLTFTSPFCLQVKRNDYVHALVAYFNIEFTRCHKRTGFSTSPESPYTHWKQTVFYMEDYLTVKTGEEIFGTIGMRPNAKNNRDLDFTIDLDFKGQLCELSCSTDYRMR
# UHRF1 MBD2 ctr = UHRF1 methyl-DNA binding inhibition | Q96T88 | UHRF1 binding to methylated oligo, TR-FRET | inhibition, % at 4.4 µM | 370,000 compounds, 0.75% hits; in the data active means inhibition above about 21%;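 further: UHRF1 SRA domain binding a hemimethylated CpG hairpin DNA probe; 0% = median of test compound wells and 100% = reference inhibitor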
# IN multimer up = HIV-1 integrase multimerization activation, counter-screen; TR-FRET HIV-1 integrase multimerization, biochemical; AID 1053131; shares compounds with LEDGF integ inh; activation, % at 7.7 µM; 2,000 compounds, 17% hits; in the data active means activation above about 8.9%
# TR-FRET interf = optically interferes with TR-FRET readout in LEDGF counter-screen. 2,000 tested, under 10 active. inhibition, % at 7.7 µM. TR-FRET optical interference counterscreen, HIV-1 IN multimerization. AID 1053135. shares compounds with LEDGF integ inh;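 active means inhibition above the mean over all tested compounds plus 3 SD, which no compound reached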;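 further: 0% = integrase with antibodies and DMSO and 100% = antibodies without integrase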
# IN-LEDGF confirm = confirmation of HIV-1 LEDGF/p75-dependent integration inhibitors. shares compounds with LEDGF integ inh. TR-FRET LEDGF/p75-dependent HIV-1 integration, biochemical. inhibition, % at 3.7 µM. 2,000 compounds, 36% hits. AID 1053136; in the data active means inhibition above about 14%
# * = called active by the depositor; / = no result shown. An excerpt weighted towards active compounds, which were near 3.1% of everything screened.
SMILES,RBBP9 inhibitor,ABHD5-PLIN5 inh,LEDGF integ inh,MBD2 inh,PRMT1 inh,UHRF1 MBD2 ctr,IN multimer up,TR-FRET interf,IN-LEDGF confirm
c1ccc(-c2cn3nc(-c4ccccc4)cnc3n2)cc1,-5,2,90*,-2,-3,0,-1,2,-3
CC(C)C[C@@H]1COc2cc(Br)ccc2S(=O)(=O)N1Cc1cn(Cc2ccc(Cl)cc2)nn1,/,/,2,-3,-1,-1,/,/,/
Cc1nn(-c2ccccc2)c(N2CCCC2)c1/C=N/NC(=O)c1cc2ccccc2cc1O,0,1,14*,6,0,-5,-1,5,3
CC(=O)Oc1cccc(/C=c2\sc3nc(-c4ccco4)nn3c2=O)c1,5,8,1,-7,2,3,/,/,/
CN(C1=C(N2CCCCC2)C(=O)c2ccccc2C1=O)c1ccccc1,7,-11,16*,9,3,5,2,-11,3
COC(=O)C1=C(C)N(Cc2ccco2)C(=O)C1,0,18,29*,6,6,11,2,-7,31*
COC(=O)c1sc(N)c(C(=O)OC)c1COC(=O)[C@@H](NS(=O)(=O)c1cccc(Cl)c1)C(C)C,-6,0,21*,1,0,1,-2,12,-3
Cc1ccc(-n2c(SCC(=O)N/N=C/c3ccccc3OCC(=O)O)nc3ccccc3c2=O)cc1,-5,-3,68*,-2,-1,-2,0,-1,3
CCOC(=O)[C@]12CCCCC/C=C\1N(Cc1ccc(OC)cc1)C(=O)[C@H]2CC(=O)NCCCCc1ccccc1,/,/,6,-3,-3,-4,/,/,/
Cc1ccc(NC2=C(N3CCCCC3)C(=O)c3ccccc3C2=O)cc1,-4,-27,17*,-2,7,14,1,-4,38*
Cc1ccc(NC(=O)C2CCN(c3nnc(-n4cccc4)s3)CC2)cc1C,/,/,8,-1,-2,0,/,/,/
CCCn1c(N)c(N(CCOC)C(=O)c2cc(Cl)nc3ccccc23)c(=O)[nH]c1=O,/,-1,4,-1,0,-5,/,/,/
O=C(OC1CC2CC1[C@H]1CCCCN1C2=O)N1CCC(c2ccccc2)CC1 (stereo partly drawn),/,3,23*,1,4,4,0,0,1
CCCC(=O)Nc1cc(C)c2c(=O)oc3ccccc3c2n1,/,-4,-4,1,7,0,/,/,/
C=CCc1cccc(C=Nc2ccc(Br)cc2)c1O,-1,0,-2,7,0,3,/,/,/
Cc1cc(C)cc(CC(=O)N2CCC2(C)C(=O)NS(=O)(=O)c2cccc(OC(F)F)c2)c1 (stereo not drawn),/,1,17*,0,-3,-1,0,-1,-3
O=C(Nc1ccc2ccccc2c1)NC1CCCCN(Cc2cccc(Cl)c2)C1=O (stereo not drawn),/,/,4,2,2,1,/,/,/
Cc1ccc(-c2cc(C(=O)NN=Cc3cccc4ccccc34)[nH]n2)cc1C,/,/,4,-8,-6,2,/,/,/
CC(C)N1Cc2nnn(Cc3ccccc3)c2-c2ccccc2S1(=O)=O,/,/,1,-1,-2,0,/,/,/
Cc1cccc(N2C(=O)CS/C2=N\NC(=O)c2ccc(Br)cc2)c1C,2,5,16*,3,-2,3,-2,8,-1
O=C(C[n+]1cc(-c2ccc(Cl)cc2)n2c1CCC2)Nc1nc(-c2ccccc2)cs1,-3,2,-1,2,-3,-3,/,/,/
CC(C)(CO)NCc1cc(Br)ccc1OCc1ccccc1,3,1,-4,3,-4,2,/,/,/
O=C1C=C(Nc2cccnc2)c2ccccc2C1=O,/,-29,29*,-26,1,1,4,-14,55*
Cc1cccc(Cn2cc(COC(=O)Nc3ccc(F)cc3)nn2)c1,/,/,5,-2,-11,4,/,/,/
COC(=O)/C=C/c1ccc2c(c1)OCO2,-2,-2,-2,5,1,19,/,/,/
SMILES,RBBP9 inhibitor,ABHD5-PLIN5 inh,LEDGF integ inh,MBD2 inh,PRMT1 inh,UHRF1 MBD2 ctr,IN multimer up,TR-FRET interf,IN-LEDGF confirm
Cc1ccc(S(=O)(=O)Nc2ccc(NC(=O)/C=C/C(=O)O)cc2)cc1,3,-6,1,-1,-1,0,/,/,/
CC(=O)N1CCC(N2CCN(c3ccccc3F)CC2)CC1,-3,4,40*,4,-3,6,1,-5,-3
CN1c2ccccc2C(C)(C)C12C=Nc1c(cc(N3CCOCC3)c3ccccc13)O2 (stereo not drawn),-8,-44,14*,-7,0,8,2,-6,-1
CCC(=O)N(C1=C(NC)C(=O)c2ccccc2C1=O)C(C)C,-2,-5,1,-5,-2,0,/,/,/
CC1(C)Cc2cccc(OC(=O)NCCc3ccc(F)cc3)c2O1,/,3,15*,0,-1,-2,1,-5,-11
O=C(CN1CCCCCC1)Nc1cc(C(F)(F)F)ccc1Cl,-2,-8,-1,0,4,1,/,/,/
O=C(NC1CCCC1)C(c1cccnc1)N(Cc1ccccc1F)C(=O)c1csnn1 (stereo not drawn),/,0,0,1,-4,-2,/,/,/
CCOP(=O)(OCC)c1ccc2c(c1)C(=O)c1ccccc1-2,/,/,-2,-5,1,0,/,/,/
CC(CC(=O)O)Nc1ccccc1O (stereo not drawn),3,-7,35*,0,23*,7,6,-22,3
COC(=O)c1cccc(Cn2ccc3ccc(-c4ccc5ccn(C(=O)c6ccccc6OC)c5c4)cc32)c1,/,/,5,-2,-6,-1,/,/,/
Cc1ccc(NC2=CC(=O)C(=O)c3ccccc32)c(C)c1,/,3,4,-13,-1,-1,/,/,/
Cc1noc(/C=C/N(C)C)c1S(=O)(=O)N1CCCC(C(=O)NCc2cccs2)C1 (stereo not drawn),-12,2,17*,-3,-5,-1,0,-2,-6
